ChEMBL document CHEMBL3286182, “4-aminoquinolone piperidine amides: noncovalent inhibitors of DprE1 with long residence time and potent antimycobacterial activity” (J Med Chem, 2014)
≈ marks a conversion by molar mass, not a printed value. Calls of active or inactive are those of the source. The calls are words filed in the database; no cut-off is given here.

How the values were obtained:
Haemophilus influenzae [1] = test: Antimicrobial activity against Haemophilus influenzae ARC158 at 100 uM; assay type: functional, organism-based
In short: (§1)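 Nonmycobacterial panel of Candida albicans, Gram-negative and Gram-positive pathogens.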

[2] = system: Mycolicibacterium smegmatis; test: Antimicrobial activity against Mycobacterium smegmatis ATCC 607 at 100 uM; assay type: functional, organism-based
[3] = Fraction unbound in human plasma at 20 uM after 18 hrs by equilibrium dialysis method; assay type: ADME, cell-free
[4] = system: Mycobacterium tuberculosis; test: Antimycobacterial activity against Mycobacterium tuberculosis H37Rv after 5 days by standard microdilution method; assay type: functional; details: 120 h
Haemophilus influenzae [5] = test: Antimicrobial activity against Haemophilus influenzae ARC446 at 100 uM; assay type: functional, organism-based; in short: as §1
[6] = Permeability of the compound from basolateral to apical side in human Caco2 cells; assay type: ADME, cell-based; details: Caco-2, read-out: permeability
[7] = Octanol-water partition coefficient, log D of the compound by shake-flask method; assay type: physicochemical
[8] = Cytotoxicity against human A549 cells after 72 hrs by resazurin based fluorescence assay; assay type: cell-based; details: read-out: MIC
In short: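 Cytotoxicity read as MMIC, the MIC on the A549 cell line.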

Cytochrome P450 2D6 = Cytochrome P450 2D6 (Homo sapiens, UniProt P10635); test: Inhibition of CYP2D6 (unknown origin); assay type: ADME
In short: (§2)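 CYP inhibition IC50 measured on isoforms CYP3A4, CYP2D6, CYP2C9, CYP2C19 and CYP1A2.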

[9] = system: Mycobacterium tuberculosis; test: Antimycobacterial activity against Mycobacterium tuberculosis H37Rv under hypoxic condition after 6 days by resazurin assay; assay type: functional
[10] = Intrinsic clearance in human liver microsomes at 1 uM up to 30 mins by LC-MS/MS analysis; assay type: ADME; details: read-out: CLH
[11] = Inhibition of Mycobacterium smegmatis recombinant DprE1 using farnesylphosphoryl-beta-D-ribofuranose as substrate assessed as conversion of amplex red to resorufin after 30 mins; set-up: species or system Mycolicibacterium smegmatis
In short: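 Msm DprE1 (thioredoxin-6His fusion of Msm Rv3790) at 75 nM, preincubated 30 min with 10 μM FAD. Buffer: 50 mM glycylglycine pH 8.5, 200 mM potassium glutamate, 0.002% Brij-35, 2% DMSO, 25 °C. Started with 300 μM farnesylphosphoryl-β-D-ribofuranose, 0.01 mg/mL HRP and 50 μM Amplex Red.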

[12] = Solubility of the compound in fed-state simulated intestinal fluid at pH 6.5; assay type: ADME
[13] = Solubility of the compound in 0.1 M phosphate buffer at pH 7.4 after 24 hrs by UV and MS analysis; assay type: physicochemical
Adenosine receptor A1 = molecular target: T1, Adenosine receptor A1 (Homo sapiens, UniProt P30542); test: Inhibition of adenosine A1 receptor (unknown origin)
T1 sequence (P30542 whole entry): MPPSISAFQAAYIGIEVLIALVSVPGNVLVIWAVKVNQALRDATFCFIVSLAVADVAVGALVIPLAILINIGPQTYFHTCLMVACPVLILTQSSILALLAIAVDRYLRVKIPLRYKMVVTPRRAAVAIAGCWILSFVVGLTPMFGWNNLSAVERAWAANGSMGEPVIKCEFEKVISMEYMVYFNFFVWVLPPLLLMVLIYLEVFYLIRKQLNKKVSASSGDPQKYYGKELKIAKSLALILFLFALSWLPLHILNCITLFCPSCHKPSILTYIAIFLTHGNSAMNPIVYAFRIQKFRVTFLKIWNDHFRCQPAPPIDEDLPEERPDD
In short: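 Secondary pharmacology panel of binding, enzyme and functional assays covering 24 molecular targets. Activity recorded as a defined Ki/IC50/EC50.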

Cytochrome P450 1A2 = molecular target: T2, Cytochrome P450 1A2 (Homo sapiens, UniProt P05177); test: Inhibition of CYP1A2 (unknown origin); assay type: ADME; in short: as §2
T2 sequence (P05177 whole entry): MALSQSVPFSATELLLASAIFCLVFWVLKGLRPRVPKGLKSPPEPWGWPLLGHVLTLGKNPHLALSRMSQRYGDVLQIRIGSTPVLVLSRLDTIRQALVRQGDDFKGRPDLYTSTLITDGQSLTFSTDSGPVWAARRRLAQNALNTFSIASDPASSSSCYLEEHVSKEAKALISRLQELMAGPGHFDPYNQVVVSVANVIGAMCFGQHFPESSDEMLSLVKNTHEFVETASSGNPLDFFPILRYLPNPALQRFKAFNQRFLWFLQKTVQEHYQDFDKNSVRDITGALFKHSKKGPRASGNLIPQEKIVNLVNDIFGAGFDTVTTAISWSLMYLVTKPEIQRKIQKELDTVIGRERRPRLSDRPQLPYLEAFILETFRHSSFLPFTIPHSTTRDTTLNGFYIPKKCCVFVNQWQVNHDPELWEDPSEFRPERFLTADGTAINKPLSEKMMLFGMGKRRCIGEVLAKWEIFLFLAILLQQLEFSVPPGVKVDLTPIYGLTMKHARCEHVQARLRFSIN

[14] = system: Mycolicibacterium smegmatis; test: Antimicrobial activity against Mycobacterium smegmatis mc2155 at 100 uM; assay type: functional, organism-based; details: str. MC2 155
Klebsiella pneumoniae = test: Antimicrobial activity against Klebsiella pneumoniae ARC1865 at 100 uM; assay type: functional, organism-based; in short: as §1
Escherichia coli [15] = test: Antimicrobial activity against Escherichia coli ARC523 at 100 uM; assay type: functional, organism-based; in short: as §1
Candida albicans = test: Antimicrobial activity against Candida albicans ARC527 at 100 uM; assay type: functional, organism-based; in short: as §1
Escherichia coli [16] = test: Antimicrobial activity against Escherichia coli ARC524 at 100 uM; assay type: functional, organism-based; in short: as §1
[17] = system: Mycobacterium tuberculosis; test: Antimycobacterial activity against Mycobacterium tuberculosis over expressing DprE1 after 5 days by standard microdilution method; assay type: functional; details: 120 h
Cytochrome P450 2C19 = Cytochrome P450 2C19 (Homo sapiens, UniProt P33261); test: Inhibition of CYP2C19 (unknown origin); assay type: ADME; in short: as §2
Pseudomonas aeruginosa [18] = test: Antimicrobial activity against Pseudomonas aeruginosa ARC545 at 100 uM; assay type: functional, organism-based; in short: as §1
[19] = Inhibition of Mycobacterium smegmatis DprE1 Y321H mutant using farnesylphosphoryl-beta-D-ribofuranose as substrate assessed as conversion of amplex red to resorufin after 30 mins; set-up: species or system Mycolicibacterium smegmatis
In short: (§3)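 Recombinant M. smegmatis DprE1 (thioredoxin-6His fusion), wild type or Y321H, 75 nM. Enzyme was preincubated 30 min in FAD assay mix: 50 mM glycylglycine pH 8.5, 200 mM potassium glutamate, 10 μM FAD, 0.002% Brij-35, 2% DMSO. Reaction was started with 300 μM farnesylphosphoryl-β-D-ribofuranose, 0.01 mg/mL HRP and 50 μM amplex red at 25 °C.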

Cytochrome P450 3A4 = Cytochrome P450 3A4 (Homo sapiens, UniProt P08684); test: Inhibition of CYP3A4 (unknown origin); assay type: ADME; in short: as §2
[20] = Permeability of the compound from apical to basolateral side in human Caco2 cells; assay type: ADME, cell-based; details: Caco-2, read-out: permeability
Streptococcus pneumoniae = test: Antimicrobial activity against Streptococcus pneumoniae ARC548 at 100 uM; assay type: functional, organism-based; in short: as §1
[21] = system: Mycolicibacterium smegmatis; test: Ratio of IC50 for Mycobacterium smegmatis DprE1 Y321H mutant to IC50 for Mycobacterium smegmatis recombinant wild type DprE1; in short: as §3
Cytochrome P450 2C9 = Cytochrome P450 2C9 (Homo sapiens, UniProt P11712); test: Inhibition of CYP2C9 (unknown origin); assay type: ADME; in short: as §2
[22] = Intrinsic clearance in rat cryopreserved hepatocytes assessed per 10^6 cells at 1 uM up to 120 mins by LC-MS/MS analysis; assay type: ADME, cell-based, Hepatocyte; details: read-out: CLH
Pseudomonas aeruginosa [23] = test: Antimicrobial activity against Pseudomonas aeruginosa ARC546 at 100 uM; assay type: functional, organism-based; in short: as §1
Staphylococcus aureus = test: Antimicrobial activity against Staphylococcus aureus ARC517 at 100 uM; assay type: functional, organism-based; in short: as §1

Sequence of Cytochrome P450 2C19 (P33261 whole entry): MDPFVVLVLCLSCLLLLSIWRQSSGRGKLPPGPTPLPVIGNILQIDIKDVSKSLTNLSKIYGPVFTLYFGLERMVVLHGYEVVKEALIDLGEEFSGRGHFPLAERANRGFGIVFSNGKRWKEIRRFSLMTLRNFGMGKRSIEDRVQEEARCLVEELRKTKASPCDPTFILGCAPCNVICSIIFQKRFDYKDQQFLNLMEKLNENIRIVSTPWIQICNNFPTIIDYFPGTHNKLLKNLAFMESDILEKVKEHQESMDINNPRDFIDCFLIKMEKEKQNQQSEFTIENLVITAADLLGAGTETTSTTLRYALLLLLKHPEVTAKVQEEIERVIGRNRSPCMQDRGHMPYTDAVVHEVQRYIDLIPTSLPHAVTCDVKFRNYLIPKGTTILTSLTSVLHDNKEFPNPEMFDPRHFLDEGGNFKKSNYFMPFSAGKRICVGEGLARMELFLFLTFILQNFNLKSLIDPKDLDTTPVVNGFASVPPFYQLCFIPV
Sequence of Cytochrome P450 3A4 (P08684 whole entry): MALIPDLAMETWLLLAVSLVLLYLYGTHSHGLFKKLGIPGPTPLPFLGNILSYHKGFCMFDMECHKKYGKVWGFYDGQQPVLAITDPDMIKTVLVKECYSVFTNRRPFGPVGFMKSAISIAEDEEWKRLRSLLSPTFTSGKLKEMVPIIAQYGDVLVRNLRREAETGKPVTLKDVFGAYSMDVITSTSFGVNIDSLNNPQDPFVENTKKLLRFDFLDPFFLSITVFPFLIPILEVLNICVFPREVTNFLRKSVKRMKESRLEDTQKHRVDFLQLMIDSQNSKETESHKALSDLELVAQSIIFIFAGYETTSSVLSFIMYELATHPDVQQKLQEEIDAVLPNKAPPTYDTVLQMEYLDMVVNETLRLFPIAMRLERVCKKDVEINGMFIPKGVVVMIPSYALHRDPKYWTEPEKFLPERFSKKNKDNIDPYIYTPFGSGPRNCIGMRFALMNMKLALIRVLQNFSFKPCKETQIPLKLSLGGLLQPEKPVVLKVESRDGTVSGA
Sequence of Cytochrome P450 2D6 (P10635 whole entry, canonical isoform): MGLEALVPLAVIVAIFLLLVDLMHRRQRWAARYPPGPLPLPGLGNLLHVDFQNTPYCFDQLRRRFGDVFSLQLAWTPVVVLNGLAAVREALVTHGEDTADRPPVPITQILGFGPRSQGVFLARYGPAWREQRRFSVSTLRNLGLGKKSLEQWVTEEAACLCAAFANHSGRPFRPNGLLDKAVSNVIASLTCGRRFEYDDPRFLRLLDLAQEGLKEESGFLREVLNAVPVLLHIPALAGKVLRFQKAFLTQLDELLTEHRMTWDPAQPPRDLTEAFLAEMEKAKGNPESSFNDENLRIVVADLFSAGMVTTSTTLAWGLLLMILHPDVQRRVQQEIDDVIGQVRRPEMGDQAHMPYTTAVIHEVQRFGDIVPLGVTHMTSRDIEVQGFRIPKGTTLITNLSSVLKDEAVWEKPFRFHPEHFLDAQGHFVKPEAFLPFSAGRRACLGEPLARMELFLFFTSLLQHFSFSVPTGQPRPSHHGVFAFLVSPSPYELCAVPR
Sequence of Cytochrome P450 2C9 (P11712 whole entry): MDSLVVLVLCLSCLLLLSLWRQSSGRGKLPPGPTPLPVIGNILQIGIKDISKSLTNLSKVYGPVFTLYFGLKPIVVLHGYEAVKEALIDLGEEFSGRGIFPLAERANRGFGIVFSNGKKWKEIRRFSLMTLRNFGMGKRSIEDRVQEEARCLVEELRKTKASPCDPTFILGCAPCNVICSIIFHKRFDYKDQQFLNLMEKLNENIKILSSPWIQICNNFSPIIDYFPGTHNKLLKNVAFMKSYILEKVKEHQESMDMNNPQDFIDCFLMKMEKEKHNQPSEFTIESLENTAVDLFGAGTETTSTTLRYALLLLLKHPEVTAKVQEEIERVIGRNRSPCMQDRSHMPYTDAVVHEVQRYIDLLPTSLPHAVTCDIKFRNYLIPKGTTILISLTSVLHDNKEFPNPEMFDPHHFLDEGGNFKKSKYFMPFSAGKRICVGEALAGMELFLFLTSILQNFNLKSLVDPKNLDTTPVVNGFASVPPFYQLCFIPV

Structure (SMILES): Cc1onc(C(=O)N2CCC(Nc3cc(=O)n(C)c4cc(F)c(F)cc34)CC2)c1C
- Activity (Haemophilus influenzae [1]): inactive
- Activity [2]: inactive
- fraction unbound at 18 h, 20 µM [3]: 0.05
- MIC [4]: 0.78 µM (≈ 0.325 µg/mL)
- Activity (Haemophilus influenzae [5]): inactive
- Papp B→A [6]: 21 ×10⁻⁶ cm/s
- logD [7]: 2.3
- MCC at 72 h [8]: > 16 µM
- INH (Cytochrome P450 2D6): > 30 µM
- Activity [9]: inactive
- microsomal CLint at 1 µM [10]: 49 µL/min/mg
- IC50 [11]: 0.038 µM
- solubility [12]: 91 µM (≈ 37.9 µg/mL)
- solubility at 24 h [13]: 28 µM (≈ 11.7 µg/mL)
- IC50 (Adenosine receptor A1): 8 µM
- INH (Cytochrome P450 1A2): > 30 µM
- Activity [14]: inactive
- Activity (Klebsiella pneumoniae): inactive
- Activity (Escherichia coli [15]): inactive
- Activity (Candida albicans): inactive
- Activity (Escherichia coli [16]): inactive
- MIC [17]: 100 µM (≈ 41.6 µg/mL)
- INH (Cytochrome P450 2C19): > 30 µM
- Activity (Pseudomonas aeruginosa [18]): inactive
- IC50 [19]: 7.02 µM
- INH (Cytochrome P450 3A4): > 30 µM
- Papp A→B [20]: 22 ×10⁻⁶ cm/s
- Activity (Streptococcus pneumoniae): inactive
- fold change (FC) [21]: 165
- INH (Cytochrome P450 2C9): > 30 µM
- hepatocyte CLint at 1 µM [22]: 17 µL/min/1e6 cells
- Activity (Pseudomonas aeruginosa [23]): inactive
- Activity (Staphylococcus aureus): inactive
